Laboratory results: article PMC8952960 (Nature chemistry, 2021)

How the values were obtained:
[1] = biological target: K351R mutant of Ku70 with Ku80 (Homo sapiens, UniProt P12956, K351R); test: Ku70/Ku80 heterodimerization assay, K351R mutant of Ku70; format: biochemical
How it was run: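 FLAG-Ku70 (WT or K351R) HEK293T lysates were sonicated in 1% NP-40 buffer with protease inhibitors and normalised to 1.0 mg·mL⁻¹. They were treated with test compound or DMSO (1 h, 23 °C), then mixed with WT Ku80 lysate (1.0 mg·mL⁻¹, 1 h, 23 °C). Anti-FLAG co-IP (1 h, 4 °C) and four washes in 0.2% NP-40 buffer followed, with anti-HA immunoblot read-out.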

Ku70/Ku80 heterodimer = Ku70/Ku80 heterodimer (Homo sapiens, UniProt P12956); test: Ku70/Ku80 heterodimerization assay; format: biochemical; settings: pre-treatment of recombinantly expressed Ku70
[2] = biological target: preformed Ku70-Ku80 complex (Homo sapiens, UniProt P12956); test: treatment of preformed Ku70-Ku80 complex; format: biochemical; settings: 1 h, 23 °C
How it was run: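 Lysates of HEK293T cells co-expressing WT Ku80 with WT or K351R Ku70 were first anti-Flag co-immunoprecipitated (1 h, 4 °C). The captured complex was then exposed to test compound or DMSO at the stated concentrations (1 h, 23 °C), washed, and analysed by Western blot. Blots represent four independent experiments.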

K351 of XRCC6 (Ku70) = K351 of XRCC6 (Ku70) (Homo sapiens, UniProt P12956); test: competitive isoTOP-ABPP, XRCC6; format: binding
How it was run: (§1)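 Human cancer cell (MDA-MB-231, Ramos) soluble or membrane fractions at 1.8 mg·mL⁻¹, or live cells, were exposed to test compound or DMSO. Proteomes were then labelled with lysine probe 1 (100 µM, 1 h, 23 °C). Compound samples were clicked to light and DMSO samples to heavy TEV-biotin tags, then streptavidin-enriched, trypsinised, TEV-released and analysed by MS. R was taken as the median peptide ratio per lysine.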

K53 of GSTT2B = biological target: T1, K53 of GSTT2B (Homo sapiens, UniProt P0CG30); test: competitive isoTOP-ABPP; format: binding
T1 sequence (P0CG30 1-244): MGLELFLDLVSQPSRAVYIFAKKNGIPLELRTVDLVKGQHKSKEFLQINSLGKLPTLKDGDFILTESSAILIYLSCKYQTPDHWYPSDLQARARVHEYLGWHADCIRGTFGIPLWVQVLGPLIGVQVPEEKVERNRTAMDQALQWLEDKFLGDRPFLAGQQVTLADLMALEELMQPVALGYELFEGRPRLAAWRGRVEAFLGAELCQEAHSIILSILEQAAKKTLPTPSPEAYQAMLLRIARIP
How it was run: as §1

WT-CPOX (K404) = biological target: T2, WT-CPOX (K404) (Homo sapiens, UniProt P36551); format: binding; settings: compounds 50 µM, 1 h; gel-ABPP
T2 sequence (P36551 111-454): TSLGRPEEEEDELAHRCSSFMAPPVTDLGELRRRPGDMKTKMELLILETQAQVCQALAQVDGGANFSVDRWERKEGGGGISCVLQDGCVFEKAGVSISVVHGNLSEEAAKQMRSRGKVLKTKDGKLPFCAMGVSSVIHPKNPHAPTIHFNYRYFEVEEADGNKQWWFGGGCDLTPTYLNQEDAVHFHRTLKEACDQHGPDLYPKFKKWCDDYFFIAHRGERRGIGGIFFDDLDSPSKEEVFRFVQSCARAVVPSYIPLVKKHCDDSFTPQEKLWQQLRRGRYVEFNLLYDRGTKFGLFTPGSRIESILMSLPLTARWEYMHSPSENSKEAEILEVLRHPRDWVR

K404 of CPOX = biological target: T3, K404 of CPOX (Homo sapiens, UniProt P36551); test: competitive isoTOP-ABPP with probe P1, CPOX lysines; format: binding; settings: R ≥ 4 defines liganded
T3 sequence (P36551 111-454): T2 sequence (P36551 111-454)
How it was run: as §1

Sequence of K351 of XRCC6 (Ku70) (P12956 whole entry): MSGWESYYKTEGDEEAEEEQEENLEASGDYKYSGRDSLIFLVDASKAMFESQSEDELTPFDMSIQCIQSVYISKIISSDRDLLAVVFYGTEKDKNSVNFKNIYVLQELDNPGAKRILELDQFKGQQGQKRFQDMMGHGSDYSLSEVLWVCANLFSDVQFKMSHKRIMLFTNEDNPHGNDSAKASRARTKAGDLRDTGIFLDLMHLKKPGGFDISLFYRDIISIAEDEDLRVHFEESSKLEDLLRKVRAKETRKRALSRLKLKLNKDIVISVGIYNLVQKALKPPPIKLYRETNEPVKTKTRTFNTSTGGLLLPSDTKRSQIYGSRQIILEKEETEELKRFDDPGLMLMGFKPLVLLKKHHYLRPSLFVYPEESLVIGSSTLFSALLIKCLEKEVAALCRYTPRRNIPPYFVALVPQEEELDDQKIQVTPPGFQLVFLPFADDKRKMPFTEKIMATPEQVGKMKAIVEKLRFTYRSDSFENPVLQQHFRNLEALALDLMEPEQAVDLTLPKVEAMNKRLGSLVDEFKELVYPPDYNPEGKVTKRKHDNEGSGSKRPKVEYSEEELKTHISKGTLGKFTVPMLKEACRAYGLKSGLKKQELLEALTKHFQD
Sequence of Ku70/Ku80 heterodimer (P12956 whole entry, one chain of several): as the sequence (P12956 whole entry) above
Sequence of preformed Ku70-Ku80 complex (P12956 whole entry, one chain of several): as the sequence (P12956 whole entry) above
Sequence of K351R mutant of Ku70 with Ku80 (P12956 whole entry K351R): as the sequence (P12956 whole entry) above, with K351R counted along it

O=c1[nH]c2ccccc2c(=O)o1 [Compound 11e]
blockade of co-immunoprecipitation of K351R mutant of Ku70 with Ku80 [1]: Neither 11e nor 33e blocked
blockade of Ku70 co-immunoprecipitation with Ku80 (Ku70/Ku80 heterodimer): blocked co-immunoprecipitation with Ku80 in a concentration-dependent manner
effect on preformed Ku70-Ku80 complex [2]: does not block
liganding of K351 of XRCC6 (K351 of XRCC6 (Ku70)): liganded

O=C(ON1C(=O)c2ccccc2C1=O)c1cc(C(F)(F)F)cc(C(F)(F)F)c1 [Compound 12a]
engagement of K53 of GSTT2B by chemical proteomics (K53 of GSTT2B): engaged

O=Cc1c(O)cc(O)cc1O [Compound 28p]
blockade of P4 labelling of WT-CPOX (WT-CPOX (K404)): partially blocked
R value (DMSO/compound) for K404 of CPOX (K404 of CPOX): 3.3
